PREPL inh: PREPL enzyme inhibitors, primary screen, biochemical, fluorescence polarization. recombinant PREPL, fluorescence polarization activity-based probe. inhibition, % at 5.96 µM. 320,000 compounds, 0.68% hits. AID 2751, 2010; in the data active = inhibition above about 43%
Rin1-Abl PPI inh: inhibitors of Rin1-Abl protein binding, primary screen, biochemical, TR-FRET. inhibition, % at 7.35 µM. 360,000 compounds, 0.4% hits; in the data active = inhibition above about 5%, passing the limit was not always enough
ALR inh: inhibitors of human ALR sulfhydryl oxidase, primary screen, biochemical, H2O2 detection, HRP-luminol luminescence, single point. FAD-linked sulfhydryl oxidase ALR (Homo sapiens), P55789. purified ALR, DTT oxidation. 290,000 compounds, 3.8% hits. inhibition, % (concentration not given with the values);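 active = mean replicate inhibition above about 79%, with every replicate also reaching it, limit read from the data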
SUMO HTRF inh: inhibitors of in vitro SUMOylation cascade, primary screen, biochemical, HTRF, uHTS; SUMO-conjugating enzyme UBC9 (Homo sapiens), P63279; HTRF SUMOylation assay, SAE1/SAE2 + UBC9; inhibition, % at 35 µM; 290,000 compounds, 0.36% hits; AID 2006, 2009; in the data active = inhibition above about 50%, passing the limit was not always enough
UBC13 polyUb: UBC13 polyubiquitin chain formation inhibitors, primary screen, biochemical, TR-FRET, uHTS; inhibition, % at 20 µM; AID 485273, 2010; 330,000 compounds, 0.47% hits; in the data active = inhibition above about 45%, passing the limit was not always enough
Target sequence (P61088 whole entry, looked up): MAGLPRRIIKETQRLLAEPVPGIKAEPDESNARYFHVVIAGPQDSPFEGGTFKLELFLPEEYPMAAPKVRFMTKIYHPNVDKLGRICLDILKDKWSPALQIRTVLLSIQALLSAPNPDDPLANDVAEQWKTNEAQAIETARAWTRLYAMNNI
RBBP9 inhibitor: human RBBP9 inhibitors, primary screen, biochemical, fluorescence polarization, FP-Rh probe, HTS; Serine hydrolase RBBP9 (Homo sapiens), O75884; inhibition, % at 7.94 µM; recombinant RBBP9; 220,000 compounds, 0.2% hits;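 active = inhibition above the campaign mean of all tested compounds plus 3 SD, cut at about 14% in these data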
Target sequence (O75884 whole entry, looked up): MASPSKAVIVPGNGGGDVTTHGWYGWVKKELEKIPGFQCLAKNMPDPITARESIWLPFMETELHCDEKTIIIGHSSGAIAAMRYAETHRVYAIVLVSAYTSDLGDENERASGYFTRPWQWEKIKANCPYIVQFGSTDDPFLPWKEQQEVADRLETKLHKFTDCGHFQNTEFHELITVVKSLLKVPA
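System: RBBP9 protein / Quantity: 2.5 µM RBBP9 dispensing solution, before mixing / Also added: Serine-hydrolase probe FP-Rh, 375 nM pre-mixing / Dosing: 7.94 µM single dose, 0.794% DMSO / Timing: enzyme-compound preincubation 30 min, then probe labeling 45 min, 25 °C / Signal: FP readout at 525/598 nm / Controls: DMSO-treated enzyme wells and wells lacking RBBP9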
Of the large screens only hits and unclear results are named; the others gave an inactive call. Only some compounds are listed: those with a hit (about 4.3% of all), similar ones and a draw of the others.

COc1ccc(NC(=O)CSc2nnc(-c3ccccc3C)n2N)cc1	ALR inh 99
COc1ccc(N2CCN(S(=O)(=O)CCNC(=O)COc3ccccc3OC)CC2)cc1	ALR inh 93 (no result: RBBP9 inhibitor)
CCOC(=O)N1CCN(C(=O)c2ccc3c(SCC(=O)O)c4c(nc3c2)CCC4)CC1	ALR inh 80
NNC(=O)C(Cc1c[nH]c2ccccc12)NC(=O)c1ccccc1 (centres undefined)	none
COc1ccc(NC(=O)c2ccccc2F)cc1Cl	none
C[C@@H]1CN([C@H](C)CO)C(=O)CCCn2nncc2CO[C@@H]1CN(C)C(=O)c1ccc(N2CCN(C)CC2)cc1	none (no result: PREPL inh, ALR inh, SUMO HTRF inh, UBC13 polyUb, RBBP9 inhibitor)
COc1ccc(/C=N/c2oc(-c3ccccc3)cc2C#N)cc1	ALR inh 97
Cn1cnnc1SCC(C)(C)NS(=O)(=O)c1ccc(Cl)cc1	none (no result: RBBP9 inhibitor)
CCOc1ccc(/C=C/C(=O)c2c(O)cc(C)oc2=O)cc1	ALR inh 95 (no result: RBBP9 inhibitor)
CC(=O)N1CCN(c2ccc(NCc3ccco3)cc2)CC1	ALR inh 99.0 (no result: SUMO HTRF inh, RBBP9 inhibitor)
Cc1ccc(-c2nc(CS(=O)CC(=O)NCc3ccc(Cl)cc3)c(C)o2)cc1 (centres undefined)	none
CN(C)c1ccc(/C=N/NC(=O)c2ccn(C)n2)cc1	ALR inh 94
Cc1cc(/C=N/n2c(COc3ccccc3)nc3ccccc3c2=O)c(O)c([N+](=O)[O-])c1	SUMO HTRF inh 93
S=c1[nH]nc(-c2n[nH]c3c2CCC3)n1/N=C/C=C/c1ccco1	ALR inh 97
CCc1c(O)nc(SCC(=O)Nc2nc3ccccc3s2)n(C2CCCCC2)c1=O	ALR inh 92
N#Cc1nc(COc2ccccc2)oc1NCCN1CCOCC1	none
CCOC(=O)C1(C)CCN1C(=O)c1cc(F)cc(F)c1 (centres undefined)	none (no result: PREPL inh, ALR inh, SUMO HTRF inh, UBC13 polyUb, RBBP9 inhibitor)
C#CCOCCOCCOCCNc1nc(N2CCN(C(=O)C([C@@H](C)CC)n3cc(C(N)COC(=O)C(F)(F)F)nn3)CC2)nc(N2CCN(C(=O)[C@H](CCCCN)n3cc(C(N)[C@H](C)CC)nn3)CC2)n1 (some centres undefined)	UBC13 polyUb 114 (no result: Rin1-Abl PPI inh, SUMO HTRF inh, RBBP9 inhibitor)
CN1C(C(=O)NCc2cccc(Br)c2)CC2Cn3c(nc4ccccc43)C21 (centres undefined)	none (no result: ALR inh, RBBP9 inhibitor)
CCOCCCNc1nc2c(-c3ccccc3)nnn2c2ccccc12	none
CCOC(=O)N1CCC(NC(=O)c2ccc3c(Cl)c4c(nc3c2)CCCC4)CC1	RBBP9 inhibitor 22
COc1cc(/C=N/NC(=S)NC2CC3CCC2C3)ccc1O (centres undefined)	ALR inh 99
COc1nnc(-c2ccc(C)cc2)c2ccccc12	none (no result: PREPL inh, RBBP9 inhibitor)
CCOC(=O)c1[nH]c2cc(OC)c(OC)cc2c1NC(=O)CN(C)C1CCCCC1	ALR inh 97
Cc1ccc(NC(=S)NNS(=O)(=O)c2ccc3ccccc3c2)cc1Cl	none
Cc1cc(C)c(OCCNC(=O)c2ccccc2Sc2ccccc2C#N)c(C)c1	none
O=c1[nH]c(Nc2ccccc2Cl)cc2ccccc12	none (no result: SUMO HTRF inh, RBBP9 inhibitor)
Cc1ccc(-c2nc(CSCC(=O)NCCN3CCN(Cc4ccccc4)CC3)c(C)o2)cc1	ALR inh 99
O=C(Nc1ccccc1N1CCCC1)c1cccnc1	ALR inh 98
COc1ccc(N2CCN(c3ccc(C(=O)O)cc3[N+](=O)[O-])CC2)cc1	ALR inh 79 (no result: RBBP9 inhibitor)
Cc1c([N+](=O)[O-])c(C(=O)Sc2ccc(Br)cc2)nn1C	ALR inh 99
O=C(Cc1ccccc1)NCC(=O)OCC(=O)c1ccccc1Cl	ALR inh 77
Cc1ccc2c(c1)c1nnc(SCC(=O)Nc3ccc(N(C)C)cc3)nc1n2CC(=O)O	ALR inh 100 (no result: RBBP9 inhibitor)
O=C(c1ccc2c(c1)C(=O)N(Cc1ccco1)C2O)N1CCOCC1 (centres undefined)	ALR inh 87
COc1ccc(-n2c(-c3cc(-c4ccccc4)sc3N)n[nH]c2=S)cc1	none
COc1ccc(C(C[N+](=O)[O-])c2c(C)[nH]c3ccccc23)cc1OC (centres undefined)	none
CC(=O)c1sc2nc(C)cc(C)c2c1N	none (no result: ALR inh)
COc1cccc(/C=N/NC(=O)c2ccccc2N(Cc2ccccc2)S(=O)(=O)c2ccccc2)c1OC	none
Cc1c(C(=O)O)cccc1-c1ccc(/C=N/n2cnnc2)o1	none (no result: ALR inh, RBBP9 inhibitor)
O=C(NCc1cccc(Br)c1)C1CC2Cn3c(nc4ccccc43)C2N1c1ccccc1 (centres undefined)	ALR inh 77 (no result: SUMO HTRF inh, RBBP9 inhibitor)
